Molecules are shown by their SMILES. A value given as a limit tells only on which side of the number the result lay.

The results in this text go back to ChEMBL document CHEMBL1152665, “1,3,4-Oxadiazole-2(3H)-thione and its analogues: a new class of non-competitive nucleotide pyrophosphatases/phosphodiesterases 1 inhibitors” (Bioorg Med Chem, 2009).

A short description of data set [1]: Inhibition of snake venom NPP1 assessed as release of p-nitrophenol after 30 mins by microtitre plate spectrophotometry. On the set-up: species or system Naja naja. The method, boiled down:
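Substrate: 0.33 mM bis-(p-nitrophenyl) phosphate. p-Nitrophenol release read at 410 nm, 37 °C, after 30 min incubation. Initial rates taken as OD/min change, run in triplicate. Cysteine and EDTA served as positive controls.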

A short description of data set [2]: Noncompetitive inhibition of snake venom NPP1 by Dixon plot analysis. On the set-up: species or system Naja naja.
The nature of data set [3]: Cytotoxicity against human neutrophils assessed as cell viability up to 200 ug/mL after 30 mins by WST1 assay. It counts as cell-based, Neutrophil. The method, boiled down:
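Neutrophils isolated from heparinized venous blood of healthy volunteers (Ficoll sedimentation, ammonium chloride 0.83% RBC lysis), 1 × 10^7 cells/mL, exposed to compounds at 200–12.5 µg/mL (five concentrations) for 30 min. Then WST-1 0.25 mM, 3 h at 37 °C with shaking, absorbance 450 nm. Mean of five replicates; % viability relative to untreated control.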
On the technique in general: Tetrazolium assays rely on reduction of a dye to a coloured formazan, in cell work by metabolically active cells.

Data set [4] has as its target T1, Ectonucleotide pyrophosphatase/phosphodiesterase family member 1 (Homo sapiens, UniProt P22413).
T1 sequence (P22413 whole entry): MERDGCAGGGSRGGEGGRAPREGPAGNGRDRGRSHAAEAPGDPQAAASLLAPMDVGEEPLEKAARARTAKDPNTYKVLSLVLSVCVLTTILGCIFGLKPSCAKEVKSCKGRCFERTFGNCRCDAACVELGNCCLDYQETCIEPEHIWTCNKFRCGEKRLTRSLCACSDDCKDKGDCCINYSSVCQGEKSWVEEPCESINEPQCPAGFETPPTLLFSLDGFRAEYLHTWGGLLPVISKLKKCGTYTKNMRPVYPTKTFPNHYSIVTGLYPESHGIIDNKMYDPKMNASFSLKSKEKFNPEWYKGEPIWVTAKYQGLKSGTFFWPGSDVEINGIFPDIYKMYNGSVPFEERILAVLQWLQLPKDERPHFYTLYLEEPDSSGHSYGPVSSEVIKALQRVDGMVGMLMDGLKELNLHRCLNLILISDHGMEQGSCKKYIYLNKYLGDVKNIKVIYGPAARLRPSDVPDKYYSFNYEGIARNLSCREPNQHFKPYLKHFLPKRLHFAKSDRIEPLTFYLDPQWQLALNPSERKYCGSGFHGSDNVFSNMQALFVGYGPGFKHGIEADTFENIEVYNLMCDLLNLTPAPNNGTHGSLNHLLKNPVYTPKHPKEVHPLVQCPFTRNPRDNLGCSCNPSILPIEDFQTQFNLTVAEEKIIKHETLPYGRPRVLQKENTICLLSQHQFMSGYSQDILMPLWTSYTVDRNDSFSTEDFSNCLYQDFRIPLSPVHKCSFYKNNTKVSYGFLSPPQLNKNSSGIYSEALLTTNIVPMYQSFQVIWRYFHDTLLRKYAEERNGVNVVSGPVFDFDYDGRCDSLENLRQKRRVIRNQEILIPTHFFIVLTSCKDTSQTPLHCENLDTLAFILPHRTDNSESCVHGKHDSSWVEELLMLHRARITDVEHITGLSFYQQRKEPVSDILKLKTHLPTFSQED
The experiment in a line: Inhibition of human recombinant NPP1 assessed as release of p-nitrophenol by microtitre plate spectrophotometry. The method, boiled down:
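Soluble catalytic extracellular domain of human NPP1. Substrate p-nitrophenyl phenyl phosphonate in 20 mM Tris–HCl pH 8.0, 0.5 M NaCl, 1 mM CaCl2. p-Nitrophenol release read at 405 nm, 37 °C, microtitre plate. Triplicates; IC50 given with SEM of 3–5 experiments.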

The target of data set [5] is T1, Ectonucleotide pyrophosphatase/phosphodiesterase family member 1. Description: Noncompetitive inhibition of human recombinant NPP1 by Dixon plot analysis. An outline of the steps: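 Same human NPP1 assay at fixed inhibitor concentrations. Dixon plots run at p-nitrophenyl phenyl phosphonate 0.4, 0.6, 0.8 and 1.0 mM, and Lineweaver–Burk plots from initial velocities. Secondary replots were slope versus 1/[S], and 1/Vmaxapp or slope versus inhibitor. Ki is the mean of five values from these plots; points are means of three experiments.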

For `CCCCCCCCn1nc(-c2ccc(OCc3ccccc3)cc2)oc1=S`, the IC50 in data set [1] (read-out: IC50) was more than 1000 µM.

`Oc1cccc(-c2n[nH]c(=S)o2)c1`: the IC50 in data set [1] (read-out: IC50) is 1000 µM. In data set [2], this compound displayed a Ki of 1050 µM.

`CCCn1nc(-c2ccc(O)cc2)sc1=S`: the IC50 result in data set [1] is listed as “Not Active”.

As to `Oc1ccc(-c2n[nH]c(=S)o2)cc1`, the IC50 in data set [1] (read-out: IC50) stood at 960 µM. Further, in data set [2], the Ki amounted to 1150 µM.

For `CC(C)(C)[Si](C)(C)Oc1ccc(-c2n[nH]c(=S)o2)cc1`, the values for the concentration for half-maximal inhibition (IC50) in data set [1] (read-out: IC50) and in data set [4] were 383 µM and 368 µM, respectively. For the same compound, the results for the Ki in data set [2] and in data set [5] were 375 µM and 360 µM, respectively. Further, the viability at 0.5 h in data set [3] was more than 90%.

Consider `Oc1ccc(-c2n[nH]c(=S)s2)cc1`, for which the values for the IC50 in data set [1] (read-out: IC50) and in data set [4] were 390 µM and 900 µM, respectively. Further, the Ki in data set [2] is 350 µM; in data set [5], 850 µM.

As to `S=c1[nH]nc(-c2ccncc2)s1`, the IC50 stood at 660 µM in data set [1] (read-out: IC50) and 998 µM in data set [4]. The compound also registered a Ki in data set [2] of 525 µM.

`Oc1ccc(-c2nn(Cc3ccccc3)c(=S)s2)cc1`: the IC50 entry in data set [1] was “Not Active”.

Turning to `S=c1[nH]nc(Cc2n[nH]c(=S)o2)o1`, the IC50 in data set [1] (read-out: IC50) was 850 µM; in data set [4], more than 1000 µM. The Ki in data set [2] is 500 µM.

As to `S=c1[nH]nc(Cc2n[nH]c(=S)s2)s1`, the half-inhibitory concentration (IC50) in data set [1] (read-out: IC50) amounted to 839 µM. For the same compound, the affinity in data set [2] corresponds to a Ki of 1050 µM. In data set [3], the viability at 0.5 h is more than 90%.

Take `S=c1sc(-c2ccc(OCc3ccccc3)cc2)nn1Cc1ccccc1`: the IC50 entry in data set [1] is given as “Not Active”.

For the compound `S=c1[nH]nc(C(c2ccccc2)c2ccccc2)s1`, the IC50 in data set [1] (read-out: IC50) was more than 1000 µM.

Take `S=c1[nH]nc(-c2ccc(OCc3ccccc3)cc2)o1`: the values for the IC50 in data set [1] (read-out: IC50) and in data set [4] were 900 µM and 628 µM, respectively. Besides, the Ki in data set [2] was found to be 1400 µM; in data set [5], 850 µM.

As for `S=c1[nH]nc(-c2cccc(OCc3ccccc3)c2)o1`, the IC50 in data set [1] (read-out: IC50) is more than 1000 µM; in data set [4], 494 µM. Also, the Ki in data set [5] came out at 360 µM.

For `CC(C)(C)[Si](C)(C)Oc1ccc(-c2n[nH]c(=S)s2)cc1`, the IC50 in data set [1] (read-out: IC50) is 66.5 µM; in data set [4], more than 1000 µM. In addition, in data set [2], the Ki turned out to be 100 µM. Further, the viability at 0.5 h in data set [3] was more than 90%.

Regarding `CCCOc1ccc(-c2nn(CC)c(=S)s2)cc1`, the IC50 result in data set [1] was “Not Active”.

`S=c1[nH]nc(-c2ccncc2)o1`: the IC50 in data set [1] (read-out: IC50) was more than 1000 µM.

On to `S=c1[nH]nc(CCCc2n[nH]c(=S)o2)o1`, for which the IC50 is 429 µM in data set [1] (read-out: IC50) and 467 µM in data set [4]. The Ki in data set [2] was found to be 450 µM; in data set [5] it was 150 µM.

In general, IC50 refers to the concentration needed to halve the response being measured. Broadly, the Ki is a dissociation constant, usually derived from enzyme kinetics or from competition with a known ligand. As usually defined, the viability is a read-out of living cells in per cent, often relative to untreated cells.
